Measured values from ChEMBL document CHEMBL1151761, “Radiohalogenated prostate-specific membrane antigen (PSMA)-based ureas as imaging agents for prostate cancer” (J Med Chem, 2008).

What was measured:
Format in all cases: ADME, organism-based
[1] = Ratio of drug level in tumor to bladder of human PSMA expressing PC3 PIP and PSMA deficient human PC3 flu cells xenografted SCID mouse at 2 uCi, iv after 5 hrs; settings: in vivo
Outline: (§1)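 Male SCID mice carried subcutaneous PSMA+ PC-3 PIP (left shoulder) and PC-3 flu (right shoulder) xenografts, 1-5 × 10^6 cells in HBSS, and were used at 3-5 mm tumor diameter. Tail-vein injection of 2 µCi radioligand; four mice per time point, killed by cervical dislocation. %ID/g from a standard dilution of the dose, decay-corrected, mean ± SD; PIP tumor:organ ratios.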

[2] = Ratio of drug level in tumor to blood of human PSMA expressing PC3 PIP and PSMA deficient human PC3 flu cells xenografted SCID mouse at 2 uCi, iv after 30 mins
Outline: (§2)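 Male SCID mice carried subcutaneous xenografts of PSMA+ PC-3 PIP cells behind the left shoulder and PSMA− PC-3 flu cells behind the right (1–5 × 10^6 cells in HBSS), used at a tumour diameter of 3–5 mm. Each mouse received 2 μCi of radioiodinated tracer via the tail vein. Tissues were harvested at each time point for %ID/g against a standard dilution of the dose, decay-corrected. Ratios are PIP tumour:organ.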

[3] = Ratio of drug level in tumor to kidney of human PSMA expressing PC3 PIP and PSMA deficient human PC3 flu cells xenografted SCID mouse at 2 uCi, iv after 60 mins; settings: in vivo, 1 h; outline: as §1
[4] = Ratio of drug level in PC3 PIP tumor to PC3 flu tumor of human PSMA expressing PC3 PIP and PSMA deficient human PC3 flu cells xenografted SCID mouse at 2 uCi, iv after 30 mins; settings: in vivo, 0.5 h; outline: as §1
[5] = Ratio of drug level in tumor to bladder of human PSMA expressing PC3 PIP and PSMA deficient human PC3 flu cells xenografted SCID mouse at 2 uCi, iv after 60 mins; settings: in vivo, 1 h; outline: as §1
[6] = Biodistribution in PC3 PIP tumor of PSMA expressing human PC3 PIP and PSMA deficient human PC3 flu cells xenografted SCID mouse at 2 uCi, iv after 5 hrs; settings: in vivo
[7] = Ratio of drug level in tumor to liver of human PSMA expressing PC3 PIP and PSMA deficient human PC3 flu cells xenografted SCID mouse at 2 uCi, iv after 60 mins; settings: in vivo, 1 h; outline: as §1
[8] = Ratio of drug level in tumor to heart of human PSMA expressing PC3 PIP and PSMA deficient human PC3 flu cells xenografted SCID mouse at 2 uCi, iv after 60 mins; settings: in vivo, 1 h; outline: as §1
Heart = assay: Biodistribution in heart of PSMA expressing human PC3 PIP and PSMA deficient human PC3 flu cells xenografted SCID mouse at 2 uCi, iv after 5 hrs; settings: in vivo
[9] = Ratio of drug level in PC3 PIP tumor to PC3 flu tumor of human PSMA expressing PC3 PIP and PSMA deficient human PC3 flu cells xenografted SCID mouse at 2 uCi, iv after 60 mins; settings: in vivo, 1 h; outline: as §1
Urinary bladder [10] = assay: Biodistribution in bladder of PSMA expressing human PC3 PIP and PSMA deficient human PC3 flu cells xenografted SCID mouse at 2 uCi, iv after 30 mins; settings: in vivo, 0.5 h
Kidney = assay: Biodistribution in kidney of PSMA expressing human PC3 PIP and PSMA deficient human PC3 flu cells xenografted SCID mouse at 2 uCi, iv after 30 mins; settings: in vivo, 0.5 h
[11] = Ratio of drug level in tumor to spleen of human PSMA expressing PC3 PIP and PSMA deficient human PC3 flu cells xenografted SCID mouse at 2 uCi, iv after 30 mins; settings: in vivo, 0.5 h
Outline: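 Male SCID mice carried subcutaneous xenografts: PSMA+ PC-3 PIP behind the left shoulder and PSMA− PC-3 flu behind the right, 1–5 × 10^6 cells in HBSS. Mice were used at 3–5 mm tumor diameter. 2 μCi was given by tail vein, and 4 mice per time point were killed by cervical dislocation. %ID/g came from a standard dilution of the dose, decay-corrected. Ratio is PIP tumor %ID/g to organ %ID/g.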

[12] = Ratio of drug level in tumor to kidney of human PSMA expressing PC3 PIP and PSMA deficient human PC3 flu cells xenografted SCID mouse at 2 uCi, iv after 5 hrs; settings: in vivo; outline: as §1
[13] = Ratio of drug level in tumor to pancreas of human PSMA expressing PC3 PIP and PSMA deficient human PC3 flu cells xenografted SCID mouse at 2 uCi, iv after 30 mins; settings: in vivo, 0.5 h; outline: as §1
[14] = Biodistribution in PC3 flu tumor of PSMA expressing human PC3 PIP and PSMA deficient human PC3 flu cells xenografted SCID mouse at 2 uCi, iv after 2 hrs; settings: in vivo; outline: as §1
Blood = assay: Biodistribution in blood of PSMA expressing human PC3 PIP and PSMA deficient human PC3 flu cells xenografted SCID mouse at 2 uCi, iv after 5 hrs; settings: in vivo
Urinary bladder [15] = assay: Biodistribution in bladder of PSMA expressing human PC3 PIP and PSMA deficient human PC3 flu cells xenografted SCID mouse at 2 uCi, iv after 2 hrs; settings: in vivo
[16] = Biodistribution in large intestine of PSMA expressing human PC3 PIP and PSMA deficient human PC3 flu cells xenografted SCID mouse at 2 uCi, iv after 5 hrs; settings: in vivo; outline: as §1
[17] = Ratio of drug level in PC3 PIP tumor to PC3 flu tumor of human PSMA expressing PC3 PIP and PSMA deficient human PC3 flu cells xenografted SCID mouse at 2 uCi, iv after 5 hrs; settings: in vivo; outline: as §1
[18] = Ratio of drug level in tumor to liver of human PSMA expressing PC3 PIP and PSMA deficient human PC3 flu cells xenografted SCID mouse at 2 uCi, iv after 30 mins; settings: in vivo, 0.5 h; outline: as §1
[19] = Ratio of drug level in tumor to lung of human PSMA expressing PC3 PIP and PSMA deficient human PC3 flu cells xenografted SCID mouse at 2 uCi, iv after 2 hrs; settings: in vivo; outline: as §1
[20] = Ratio of drug level in tumor to lung of human PSMA expressing PC3 PIP and PSMA deficient human PC3 flu cells xenografted SCID mouse at 2 uCi, iv after 30 mins; settings: in vivo, 0.5 h; outline: as §1
[21] = Ratio of drug level in tumor to large intestine of human PSMA expressing PC3 PIP and PSMA deficient human PC3 flu cells xenografted SCID mouse at 2 uCi, iv after 2 hrs; settings: in vivo; outline: as §1
[22] = Ratio of drug level in tumor to large intestine of human PSMA expressing PC3 PIP and PSMA deficient human PC3 flu cells xenografted SCID mouse at 2 uCi, iv after 5 hrs; settings: in vivo; outline: as §1
Pancreas = assay: Biodistribution in pancreas of PSMA expressing human PC3 PIP and PSMA deficient human PC3 flu cells xenografted SCID mouse at 2 uCi, iv after 5 hrs; settings: in vivo
[23] = Ratio of drug level in tumor to liver of human PSMA expressing PC3 PIP and PSMA deficient human PC3 flu cells xenografted SCID mouse at 2 uCi, iv after 2 hrs; settings: in vivo; outline: as §1
[24] = Ratio of drug level in tumor to blood of human PSMA expressing PC3 PIP and PSMA deficient human PC3 flu cells xenografted SCID mouse at 2 uCi, iv after 2 hrs; outline: as §2

Work on `O=C(O)CC[C@H](NC(=O)N[C@@H](CCCCNC(=O)c1ccc([18F])cc1)C(=O)O)C(=O)O` yielded a Ratio [1] of 0.7, a Kp at 0.5 h [2] of 3 and a Ratio [3] of 0.1. The Ratio [4] was 11, the Ratio [5] was 0.4 and the Drug uptake [6] was 3.5 % ID/g. The Ratio [7] was 1, the Ratio [8] was 35 and the Drug uptake (Heart) was 0.03 % ID/g. It also gave a Ratio [9] of 21, a Drug uptake (Urinary bladder [10]) of 6.8 % ID/g and a Drug uptake (Kidney) of 72 % ID/g. The Ratio [11] was 0.7, the Ratio [12] was 0.3 and the Ratio [13] was 11. For the same molecule, the Drug uptake [14] was 0.25 % ID/g, the Drug uptake (Blood) was 0.03 % ID/g and the Drug uptake (Urinary bladder [15]) was 11 % ID/g. For the same molecule, the Drug uptake [16] was 0.6 % ID/g, the Ratio [17] was 35 and the Ratio [18] was 1. It also gave a Ratio [19] of 4, a Ratio [20] of 5 and a Ratio [21] of 19. It also gave a Ratio [22] of 6, a Drug uptake (Pancreas) of 0.05 % ID/g and a Ratio [23] of 0.3. The Kp at 2 h [24] was 9.
